Values belong to the compound of their own block, whether it stands above or below them.
Key:
Xenopus laevis = organism: Xenopus laevis; assay: Tested for the effect on maxi-K-mediated outward current (mSlo) in Xenopus laevis oocytes at 20 uM; assay type: functional, frog
Summary of the method: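 Two-electrode voltage clamp was run on Xenopus laevis oocytes expressing cloned mSlo maxi-K channels. A single drug concentration was tested in at least five oocytes against iberiotoxin-sensitive outward K+ current. Output is the average percentage change in current relative to the drug-free control (100%).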

[1] = Compound was evaluated for Tmax in brain after intravenous administration in male rats; assay type: ADME, organism-based; conditions: rat
Summary of the method: (§1)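 Male rats got an iv bolus of 4.7 mg/kg, N=3 at each time point. Whole brain and plasma were sampled through 24 h. AUC (ng-h/mL plasma, ng-h/g brain) was calculated by the trapezoidal rule over 0–24 h. Brain/plasma ratio was taken from the AUC values. Cmax, Tmax and elimination half-lives were derived for brain and plasma.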

[2] = Tested for concentration in brain after 0.25 hrs of intravenous administration (5 mg/kg) to male rats; assay type: ADME, organism-based; conditions: rat
Summary of the method: (§2)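 Male rats got a single iv bolus of 5 mg/kg. Plasma and whole brain were sampled at 0.25 h and 2 h. Plasma is in ng/mL and brain in ng/g wet weight, each the mean of three animals ± standard deviation. Brain detection limit was 50 ng/g. Brain/plasma ratio was computed at each time point.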

[3] = (§3) Tested for concentration in brain after intravenous administration (4.7 mg/kg) to male rats; assay type: ADME, organism-based; set-up: dose 4.7 mg/kg, route intravenous; conditions: rat; summary of the method: as §1
[4] = Ratio of the AUC values of brain and plasma after intravenous administration (4.7 mg/kg) to male rats was evaluated; assay type: ADME, organism-based; conditions: rat; summary of the method: as §1
[5] = Ratio in brain and plasma after 2 hrs of intravenous administration (5 mg/kg) to male rats was evaluated; assay type: ADME, organism-based; conditions: rat; summary of the method: as §2
[6] = Tested for concentration in brain after 2 hrs of intravenous administration (5 mg/kg) to male rats; assay type: ADME, organism-based; conditions: rat; summary of the method: as §2
[7] = Ratio in brain and plasma after 0.25 hrs of intravenous administration (5 mg/kg) to male rats was evaluated; assay type: ADME, organism-based; conditions: rat; summary of the method: as §2
[8] = Tested for plasma concentration after intravenous administration (4.7 mg/kg) to male rats; assay type: ADME, organism-based; conditions: rat; summary of the method: as §1
[9] = Tested for plasma concentration in the after 2 hrs of intravenous administration (5 mg/kg) to male rats; assay type: ADME, organism-based; conditions: rat; summary of the method: as §2
Rattus norvegicus = assay: as §3; assay type: ADME, organism-based; conditions: in vivo; summary of the method: as §1
[10] = Half-life in brain after intravenous administration (4.7 mg/kg) to male rats; assay type: ADME, organism-based; conditions: rat; summary of the method: as §1
[11] = Half-life in plasma after intravenous administration (4.7 mg/kg) to male rats; assay type: ADME, organism-based; conditions: rat; summary of the method: as §1
[12] = Tested for plasma concentration in the after 0.25 hrs of intravenous administration (5 mg/kg) to male rats; assay type: ADME, organism-based; conditions: rat; summary of the method: as §2
[13] = Tested for plasma concentration after 2 hrs of intravenous administration (5 mg/kg) to male rats; assay type: ADME, organism-based; conditions: rat; summary of the method: as §2
[14] = Tested for ratio in brain and plasma after 2 hrs of intravenous administration (5 mg/kg) to male rats; assay type: ADME, organism-based; conditions: rat; summary of the method: as §2
[15] = Tested for plasma concentration after 0.25 hrs of intravenous administration (5 mg/kg) to male rats; assay type: ADME, organism-based; conditions: rat; summary of the method: as §2
[16] = Tested for ratio in brain and plasma after 0.25 hrs of intravenous administration (5 mg/kg) to male rats; assay type: ADME, organism-based; conditions: rat; summary of the method: as §2

SMILES: O=S(=O)(Nc1c(O)nc2cc(C(F)(F)F)ccc2c1-c1cc(Cl)ccc1O)C(F)(F)F
- Increase (Xenopus laevis): 213%

SMILES: Nc1c(O)nc2ccccc2c1-c1cc(Cl)ccc1O
- Increase (Xenopus laevis): 114%

SMILES: Nc1c(O)nc2c(C(F)(F)F)cccc2c1-c1cc(Cl)ccc1O
- Increase (Xenopus laevis): 112%

SMILES: Nc1c(O)nc2ccc(C(F)(F)F)cc2c1-c1ccccc1O
- Increase (Xenopus laevis): 137%

- Tmax [1]: 4.8 min
- concentration at 0.25 h [2]: 1310 ng/g
- Cmax [3]: 1990 ng/g
- Kp [4]: 7.1
- Kp at 2 h [5]: 5.3
- concentration at 2 h [6]: 1490 ng/g
- Kp at 0.25 h [7]: 1.6
- AUC [8]: 2700 ng·h/mL
- concentration at 2 h [9]: 281 ng/mL
- AUC (Rattus norvegicus): 19300 ng·h/g
- half-life [10]: 8.1 h
- half-life [11]: 7.6 h
- concentration at 0.25 h [12]: 802 ng/mL
SMILES: Nc1c(O)nc2ccc(C(F)(F)F)cc2c1-c1cc(Cl)ccc1O
- Increase (Xenopus laevis): 186%

SMILES: Nc1c(O)nc2ccc(C(F)(F)F)cc2c1-c1ccccc1
- Increase (Xenopus laevis): 111%

SMILES: Nc1c(O)nc2cccc(C(F)(F)F)c2c1-c1cc(Cl)ccc1O
- Increase (Xenopus laevis): 191%

SMILES: O=c1[nH]c2cc(C(F)(F)F)ccc2n1-c1cc(Cl)ccc1O
- Increase (Xenopus laevis): 132%

SMILES: CS(=O)(=O)Nc1c(O)nc2ccc(C(F)(F)F)cc2c1-c1cc(Cl)ccc1O
- Increase (Xenopus laevis): 164%

SMILES: Nc1c(O)nc2ccc(Cl)cc2c1-c1cc(Cl)ccc1O
- Increase (Xenopus laevis): 157%

SMILES: COc1ccc(Cl)cc1-c1c(N)c(O)nc2ccccc12
- Increase (Xenopus laevis): 108%

SMILES: CC(=O)Nc1c(O)nc2ccc(C(F)(F)F)cc2c1-c1cc(Cl)ccc1O
- Increase (Xenopus laevis): 120%

- concentration at 0.25 h [2]: < 50 ng/g
- concentration at 2 h [6]: < 50 ng/g
- concentration at 2 h [9]: 125 ng/mL
- concentration at 0.25 h [12]: 1230 ng/mL
SMILES: O=S(=O)(Nc1c(O)nc2ccc(C(F)(F)F)cc2c1-c1cc(Cl)ccc1O)C(F)(F)F
- Increase (Xenopus laevis): 343%

- concentration at 0.25 h [2]: 1470 ng/g
- concentration at 2 h [13]: 339 ng/mL
- Kp at 2 h [14]: 4.4
- concentration at 0.25 h [15]: 1170 ng/mL
- concentration at 2 h [6]: 1480 ng/g
- Kp at 0.25 h [16]: 1.3
SMILES: Nc1c(O)nc2cc(C(F)(F)F)ccc2c1-c1cc(Cl)ccc1O
- Increase (Xenopus laevis): 159%
